According to ChEMBL document CHEMBL1773009, “Red-fluorescent argininamide-type NPY Y1 receptor antagonists as pharmacological tools” (Bioorg Med Chem, 2011):
Active and inactive are the calls of the source. The calls are words filed in the database; no cut-off is given here.

Key:
[1] = target: T1, Neuropeptide Y receptor type 1 (Homo sapiens) (UniProt P25929); test: Antagonist activity at Y1R in human HEL cells assessed as inhibition of pNPY induced [Ca2+] mobilisation; format: functional, cell-based
T1 sequence (whole entry): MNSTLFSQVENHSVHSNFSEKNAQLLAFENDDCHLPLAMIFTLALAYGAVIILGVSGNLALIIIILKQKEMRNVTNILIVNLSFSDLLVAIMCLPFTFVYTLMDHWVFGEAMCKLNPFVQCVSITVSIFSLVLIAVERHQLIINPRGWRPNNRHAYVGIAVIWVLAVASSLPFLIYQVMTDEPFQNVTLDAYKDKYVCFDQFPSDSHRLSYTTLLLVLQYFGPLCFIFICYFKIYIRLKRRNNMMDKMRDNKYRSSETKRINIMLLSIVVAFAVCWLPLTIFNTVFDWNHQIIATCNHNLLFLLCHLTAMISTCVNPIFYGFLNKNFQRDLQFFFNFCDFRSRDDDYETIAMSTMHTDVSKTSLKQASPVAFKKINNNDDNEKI

[2] = target: T2, Neuropeptide Y receptor type 1 (Homo sapiens, UniProt P25929); test: Displacement of [3H]-UR-MK114 from Y1R in human SK-N-MC cells; format: cell-based
T2 sequence (P25929 whole entry): T1 sequence (whole entry)

[3] = Chemical stability in aqueous buffer assessed as compound decomposition after 20 mins at pH 7 by HPCL; format: physicochemical; settings: read-out: Activity
Procedure, shortened: (§1)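 Compound at 50 µM final (from 1 mM DMSO stock) in PBS pH 7.0, 20 °C; aliquots at 20 and 90 min diluted with acetonitrile/H2O/1% TFA, analysed by RP-HPLC (220 nm); release of parent argininamide quantified against a five-point calibration curve (0.3–25 µM).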

[4] = Chemical stability in aqueous buffer assessed as compound decomposition after 90 mins at pH 7 by HPCL; format: physicochemical; settings: read-out: Activity; procedure, shortened: as §1
[5] = target: Neuropeptide Y receptor type 4 (Homo sapiens, UniProt P50391); test: Displacement of Cy5-[K4]-hpp from human Y4R expressed in CHO cells by flow cytometry; format: cell-based
Sequence of Neuropeptide Y receptor type 4 (P50391 whole entry): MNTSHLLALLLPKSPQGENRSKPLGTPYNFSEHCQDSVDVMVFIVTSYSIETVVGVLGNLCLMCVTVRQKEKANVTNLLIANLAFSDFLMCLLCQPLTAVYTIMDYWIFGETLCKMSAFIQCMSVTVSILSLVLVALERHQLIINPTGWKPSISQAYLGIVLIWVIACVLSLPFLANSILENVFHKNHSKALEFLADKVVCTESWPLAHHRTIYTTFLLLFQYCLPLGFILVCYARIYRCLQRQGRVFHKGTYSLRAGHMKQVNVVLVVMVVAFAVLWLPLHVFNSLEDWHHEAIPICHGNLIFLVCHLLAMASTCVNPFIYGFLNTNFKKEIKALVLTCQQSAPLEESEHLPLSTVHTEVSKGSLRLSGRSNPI
Procedure, shortened: (§2)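 Flow cytometric displacement of labelled peptides: Cy5-[K4]-hPP on CHO-Y4 cells; Dy-635-pNPY or Cy5-pNPY on CHO-Y2 and HEC-1B-Y5 cells. Test ligands only at 1 and 10 µM or at 0.3 and 1 µM; for the red-excitable ligand, its own fluorescence without peptide was subtracted.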

[6] = target: T3, Neuropeptide Y receptor type 2 (Homo sapiens, UniProt P49146); test: Displacement of Dy-635-pNPY from human Y2R expressed in CHO cells by flow cytometry; format: cell-based; procedure, shortened: as §2
T3 sequence (P49146 whole entry): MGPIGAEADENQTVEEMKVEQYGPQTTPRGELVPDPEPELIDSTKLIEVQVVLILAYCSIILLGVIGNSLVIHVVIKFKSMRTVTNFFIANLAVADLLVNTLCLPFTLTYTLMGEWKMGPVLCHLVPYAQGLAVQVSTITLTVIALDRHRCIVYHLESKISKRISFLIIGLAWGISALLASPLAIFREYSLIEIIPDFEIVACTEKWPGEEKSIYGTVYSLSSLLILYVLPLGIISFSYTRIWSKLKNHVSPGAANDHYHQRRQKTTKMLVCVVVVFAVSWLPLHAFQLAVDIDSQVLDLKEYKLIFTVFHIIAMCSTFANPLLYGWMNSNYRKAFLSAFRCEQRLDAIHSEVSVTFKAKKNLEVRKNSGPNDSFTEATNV

[7] = target: T1, Neuropeptide Y receptor type 1 (Homo sapiens); test: Antagonist activity at Y1R in human MCF-7 cells at 50 nM after 5 to 8 mins by fluorescence confocal microscopy; format: functional, cell-based; settings: MCF7
Procedure, shortened: (§3)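 MCF-7-Y1 cells (MCF-7 subclone with 2–3-fold higher Y1R expression) pretreated 48 or 72 h with 1 nM 17β-estradiol; live-cell confocal imaging of fluorescent ligand (50–80 nM) after 5–23 min at rt in Leibovitz L15; non-specific binding with excess BIBP 3226 (5 µM or 80–125-fold); autofluorescence control.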

[8] = Chemical stability of the compound in DMSO at below 0 degC; format: physicochemical
[9] = target: T4, Neuropeptide Y receptor type 5 (Homo sapiens, UniProt Q15761); test: Displacement of Dy-635-pNPY from human Y5R expressed in HEC-1B cells by flow cytometry
T4 sequence (Q15761 whole entry): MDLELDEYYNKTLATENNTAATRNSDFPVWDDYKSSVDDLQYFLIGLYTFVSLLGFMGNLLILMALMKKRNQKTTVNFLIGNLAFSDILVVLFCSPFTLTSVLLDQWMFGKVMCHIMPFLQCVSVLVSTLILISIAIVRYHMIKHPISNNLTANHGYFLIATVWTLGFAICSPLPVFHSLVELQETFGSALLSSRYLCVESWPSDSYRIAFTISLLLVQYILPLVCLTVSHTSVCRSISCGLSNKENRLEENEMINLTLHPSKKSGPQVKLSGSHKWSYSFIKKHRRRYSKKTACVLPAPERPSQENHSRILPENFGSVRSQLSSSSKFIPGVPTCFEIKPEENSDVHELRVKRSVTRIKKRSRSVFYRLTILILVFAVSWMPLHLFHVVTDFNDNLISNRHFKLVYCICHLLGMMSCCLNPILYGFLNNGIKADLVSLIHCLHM

[10] = target: T2, Neuropeptide Y receptor type 1; test: Displacement of [3H]-UR-MK114 from Y1R in human SK-N-MC cells by radioligand competition binding
[11] = target: T1, Neuropeptide Y receptor type 1 (Homo sapiens); test: Antagonist activity at Y1R in human MCF-7 cells at 80 nM after 23 mins by fluorescence confocal microscopy; format: functional, cell-based; settings: MCF7; procedure, shortened: as §3
[12] = target: T1, Neuropeptide Y receptor type 1 (Homo sapiens); test: Antagonist activity at Y1R in human MCF-7 cells at 50 nM after 12 to 15 mins by fluorescence confocal microscopy; format: functional, cell-based; settings: MCF7; procedure, shortened: as §3
[13] = target: T2, Neuropeptide Y receptor type 1; test: Binding affinity at Y1R in human MCF-7 cells by flow cytometry; format: cell-based, MCF7
Procedure, shortened: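 MCF-7-Y1 cells given 1 nM 17β-estradiol 3 days beforehand, trypsinised, suspended at 0.5–1 × 10^6 cells/mL in HEPES-buffered saline, 1% DMSO; saturation with fluorescent ligand 1–50 nM (non-specific: 200-fold BIBP 3226) or competition against 10 nM labelled ligand (0.03–3000 nM competitor); 15 min dark, rt; 635 nm excitation, FL-4 readout, 20,000 gated events.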

Kb [1]	Ki [2]	degraded at 20 min [3]	degraded at 1.5 h [4]	IC50 [5]	Ki [5]	IC50 [6]	Ki [6]	Activity [7]	Stability [8]	IC50 [9]	Ki [9]	Ki [10]	Activity [11]	Activity [12]	Kd [13]	SMILES
6 nM	22 nM	1%	2.6%	> 10000 nM	> 3000 nM	> 10000 nM	> 3000 nM	Active	12 months	> 10000 nM	> 5000 nM	22 nM	–	–	–	Cc1cc(/C=C/c2cc3c4c(c2)CCCN4CCC3)cc(C)[n+]1CCNC(=O)CCCC(=O)/N=C(/N)NCCC[C@@H](NC(=O)C(c1ccccc1)c1ccccc1)C(=O)NCc1ccc(O)cc1.O=C([O-])C(F)(F)F
1 nM	56 nM	–	–	–	–	–	–	–	12 months	–	–	–	Active	–	–	Cc1cc(/C=C/c2cc3c4c(c2)CCCN4CCC3)cc(C)[n+]1CCN(CCNC(=O)CCCNC(=O)CCCC(=O)/N=C(\N)NCCC[C@@H](NC(=O)C(c1ccccc1)c1ccccc1)C(=O)NCc1ccc(O)cc1)CCNC(=O)CCCNC(=O)CCCC(=O)/N=C(\N)NCCC[C@@H](NC(=O)C(c1ccccc1)c1ccccc1)C(=O)NCc1ccc(O)cc1.O=C([O-])C(F)(F)F
0.7 nM	26 nM	0%	0%	> 1000 nM	> 500 nM	> 1000 nM	> 500 nM	–	12 months	> 1000 nM	> 400 nM	26 nM	–	Active	5 nM	CN(C)c1ccc(/C=C/C=C/c2sc3ccccc3[n+]2CCCC(=O)NCCCCNC(=O)/N=C(/N)NCCC[C@@H](NC(=O)C(c2ccccc2)c2ccccc2)C(=O)NCc2ccc(O)cc2)cc1.O=C([O-])C(F)(F)F
